Here are results for 25 molecules from ChEMBL document CHEMBL1129404, “6-phenyl-1,4-dihydropyridine derivatives as potent and selective A3 adenosine receptor antagonists” (J Med Chem, 1996).

Structures are written as SMILES.

The target of one assay is T1, Adenosine receptor A1 (Rattus norvegicus) (UniProt P25099).
T1 sequence (whole entry): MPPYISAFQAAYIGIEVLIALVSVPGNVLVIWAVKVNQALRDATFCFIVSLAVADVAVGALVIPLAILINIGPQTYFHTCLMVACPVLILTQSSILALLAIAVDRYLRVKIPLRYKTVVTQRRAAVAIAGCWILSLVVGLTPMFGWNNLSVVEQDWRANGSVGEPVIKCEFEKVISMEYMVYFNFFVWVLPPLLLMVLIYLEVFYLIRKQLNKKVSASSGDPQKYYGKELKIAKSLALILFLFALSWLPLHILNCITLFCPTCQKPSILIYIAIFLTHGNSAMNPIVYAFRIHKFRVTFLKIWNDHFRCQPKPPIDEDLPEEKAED
Briefly: Binding affinity for Adenosine A1 receptor of rat cerebral cortex membrane with [3H](R)-PIA. Type of assay: tissue-based.
Conditions: not given
The procedure, abridged:
(§1)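 Rat cerebral cortex membranes prepared with adenosine deaminase (3 units/mL), preincubated 30 min at 30 °C, with deaminase also present during incubation with [3H]-(R)-PIA. Competitor used at five or more concentrations spanning 3 orders of magnitude.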
Molecule `CCOC(=O)C1=C(c2ccccc2)N=C(C)/C(=C(/O)OCc2ccccc2)C1/C=C/c1ccccc1` (stereo not given) came in with an Inhibition (at concentration M) of under 10%.

The next assay has as its target Adenosine receptor A2a (Rattus norvegicus) (UniProt P30543). In words: Binding affinity for Adenosine A2A receptor in rat striatal membrane with [3H]-CGS- 21680. Type of assay: cell membranes. Set-up: concentration or dose not given beside the values. The note with it: Striatum.
`CCOC(=O)C1=C(c2ccc(C)cc2)N=C(C)/C(=C(/O)OCC)C1/C=C/c1ccccc1` (stereo not given): the Inhibition (at concentration M) amounted to 37%.
As to `CCOC(=O)C1=C(c2ccccc2)N=C(C)/C(=C(/O)OCC)C1C=C(c1ccccc1)c1ccccc1` (stereo not given), the Inhibition (at concentration M) turned out to be 12%.
Molecule `CCOC(=O)C1=C(c2ccccc2)N=C(C)/C(=C(/O)OCC)C1C#Cc1ccccc1` (stereo not given) gave an Inhibition (at concentration M) of 26%.
Regarding `CCOC(=O)C1=C(c2ccccc2)N=C(C)/C(=C(/O)OCc2ccccc2)C1C#Cc1ccccc1` (stereo not given), the Inhibition (at concentration M) was under 10%.
For the molecule `CCO/C(O)=C1\C(C)=NC(c2ccccc2)=C(C(=O)OCc2ccccc2)C1C#Cc1ccccc1` (stereo not given), the Inhibition (at concentration M) was under 10%.
The molecule `CCO/C(O)=C1\C(C)=NC(c2ccccc2)=C(C(=O)OCc2ccccc2)C1/C=C/c1ccccc1` (stereo not given) returned an Inhibition (at concentration M) of 15%.

A further assay deals with T1, Adenosine receptor A1 (Rattus norvegicus). Briefly: Binding affinity for Adenosine A1 receptor in rat cerebral cortex membrane with [3H]-(R)-PIA.
Conditions: not given
It counts as cell membranes. The method in brief:
as §1
For the molecule `CCOC(=O)C1=C(c2ccccc2)N=C(C)/C(=C(/O)OCc2ccccc2)C1C#Cc1ccccc1` (stereo not given), the Inhibition (at concentration M) was 24%.
On the same count and under the same terms, to `CCO/C(O)=C1\C(C)=NC(c2ccccc2)=C(C(=O)OCc2ccccc2)C1/C=C/c1ccccc1` (stereo not given) belongs 35%.

A further assay shares this target. In words: Binding affinity for Adenosine A1 receptor in rat cerebral cortex membrane with [3H](R)-PIA. Conditions: concentration not given here. It counts as cell membranes. The method in brief:
as §1
Broadly, the inhibition is the percentage by which the read-out fell short of the control. Molecule `CCOC(=O)C1=C(c2ccccc2)N=C(C)/C(=C(/O)OCc2ccccc2)C1/C=C/c1ccc([N+](=O)[O-])cc1` (stereo not given) returned an inhibition of under 10%.
`CCO/C(O)=C1\C(C)=NC(c2ccccc2)=C(C(=O)OCc2ccccc2)C1/C=C/c1ccc([N+](=O)[O-])cc1` (stereo not given) gave an inhibition of 33%.

In the next assay the target is Adenosine receptor A2a (Rattus norvegicus) (UniProt P30543). Briefly: Inhibition of [3H]-CGS- 21680 binding to Adenosine A2A receptor of rat striatal membrane. Set-up: concentration or dose not given beside the values. Conditions: concentration not given here.
Adenosine receptor A2a (Rattus norvegicus), sequence (P30543 whole entry): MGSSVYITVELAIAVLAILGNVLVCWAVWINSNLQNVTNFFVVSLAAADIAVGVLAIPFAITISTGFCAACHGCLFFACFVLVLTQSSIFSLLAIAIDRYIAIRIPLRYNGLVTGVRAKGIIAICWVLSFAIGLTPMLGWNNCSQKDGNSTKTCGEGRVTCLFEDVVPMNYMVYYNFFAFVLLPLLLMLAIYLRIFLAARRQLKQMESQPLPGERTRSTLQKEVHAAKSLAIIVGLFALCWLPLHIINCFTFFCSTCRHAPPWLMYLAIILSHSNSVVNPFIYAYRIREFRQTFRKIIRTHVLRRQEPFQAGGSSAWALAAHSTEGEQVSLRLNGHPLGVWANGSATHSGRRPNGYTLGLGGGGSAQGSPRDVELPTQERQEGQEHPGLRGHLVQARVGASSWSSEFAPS
`CCOC(=O)C1=C(c2ccccc2)N=C(C)/C(=C(/O)OCC)C1/C=C/c1ccccc1[N+](=O)[O-]` (stereo not given) showed an inhibition of under 10%.
`CCOC(=O)C1=C(C)NC(C)=C(C(=O)OCc2ccccc2)C1/C=C/c1ccccc1` (stereo not given): the inhibition was determined as 14%.
Take `CCOC(=O)C1=C(c2ccoc2)N=C(C)/C(=C(/O)OCC)C1/C=C/c1ccccc1` (stereo not given): the inhibition turned out to be 35%.
The same measure, in the same setting: the figure for `CCOC(=O)C1=C(c2ccccc2)N=C(C)/C(=C(/O)OCc2ccccc2)C1/C=C/c1ccc([N+](=O)[O-])cc1` (stereo not given) is under 10%.
Still for that read-out and setting: the figure for `CCO/C(O)=C1\C(C)=NC(c2ccccc2)=C(C(=O)OCc2ccccc2)C1/C=C/c1ccc([N+](=O)[O-])cc1` (stereo not given) is under 10%; for `CCOC(=O)c1c(C)nc(-c2ccccc2)c(C(=O)OCc2ccccc2)c1C#Cc1ccccc1` it is 43%; for `CCOC(=O)C1=C(c2ccc(Cl)cc2)N=C(C)/C(=C(/O)OCC)C1/C=C/c1ccccc1` (stereo not given) it is 12%.
Molecule `CCOC(=O)C1=C(c2ccsc2)N=C(C)/C(=C(/O)OCC)C1/C=C/c1ccccc1` (stereo not given) had an inhibition of under 10%.
Consider `CCOC(=O)C1=C(c2ccccc2)N=C(C)/C(=C(/O)OCC)C1/C=C/c1ccc([N+](=O)[O-])cc1` (stereo not given), for which the inhibition turned out to be 33%.
Molecule `CCOC(=O)C1=C(c2ccc(OC)cc2)N=C(C)/C(=C(/O)OCC)C1/C=C/c1ccccc1` (stereo not given) yielded an inhibition of under 10%.
Take `CCOC(=O)C1=C(c2ccccc2)N=C(C)/C(=C(/O)OCC)C1/C=C/c1ccccc1OC` (stereo not given): the inhibition was 17%.

The target of a further assay is Adenosine receptor A2a (Rattus norvegicus, UniProt P30543). Briefly: Displacement of [3H]-CGS- 21680 from Adenosine A2A receptor of rat striatal membrane.
Adenosine receptor A2a, sequence (P30543 whole entry): as above
Conditions: not given
As a reminder, the Ki is a measure of affinity in units of concentration, obtained from inhibition or displacement. Regarding `CCO/C(O)=C1\C(C)=NC(C)=C(C(=O)OC)C1CC` (stereo not given), the inhibitory constant (Ki) was found to be 7.89 µM.
Same read-out and setting: to `CCOC(=O)c1c(C)nc(-c2ccccc2)c(C(=O)OCC)c1/C=C/c1ccccc1` belongs 2.4 µM.
Still for that read-out and setting: the figure for `CCO/C(O)=C1\C(C)=NC(c2ccccc2)=C(C(=O)OCc2ccccc2)C1C` (stereo not given) is 3.15 µM; for `CCOC(=O)C1=C(C)N=C(C)/C(=C(/O)OCC)C1/C=C/c1ccccc1` (stereo not given) it is 9.23 µM; for `CCOC(=O)C1=C(c2ccccc2)N=C(C)/C(=C(/O)OCC)C1CC` (stereo not given) it is 14.5 µM.

Test system in another assay: not listed separately
In words: Relative affinities for rat adenosine A1 and human adenosine A3 receptors.
Conditions: not given
The method in brief: (§2)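 Ratio of Ki values: rat A1 ([3H]-(R)-PIA, rat cortical membranes) over human A3 ([125I]AB-MECA, HEK-293 membranes), each Ki derived by Cheng-Prusoff from competition curves.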
`CCOC(=O)c1c(C)nc(-c2ccccc2)c(C(=O)OCC)c1C`: the Selectivity ratio turned out to be 1.7.

Test system in another assay: not listed separately
Briefly: Relative binding affinities for rat adenosine A1 and human adenosine A3 receptors; Selectivity ratio.
Conditions: not given
The method in brief:
as §2
As to `CCOC(=O)C1=C(C)NC(C)=C(C(=O)OC)C1/C=C/c1ccccc1` (stereo not given), the Ratio amounted to 24.
Take `CCOC(=O)c1c(C)nc(-c2ccccc2)c(C(=O)OCc2ccccc2)c1C#Cc1ccccc1`: the Ratio is 4.2.
